A short description of series [1]: Displacement of [125I]-IMPY from amyloid beta (1 to 42) fibrils after 2 hrs by gamma-counting analysis. The essentials:
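Competition binding with aggregated Aβ1-42 fibrils and [125I]IMPY (60000−100000 cpm/100 μL) in 0.05% BSA (1 mL total); inhibitors 10⁻⁴−10^−8.5 M in ethanol. Incubated 37 °C for 2 h, then GF/B vacuum filtration with PBS (0.02 M, pH 7.4) washes and γ counting. Three repeats; IC50 converted to Ki by Cheng−Prusoff.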
A general note: In a radioligand displacement assay an active substance lowers the binding of a labelled ligand.

Another series relates to Brain. Kind of series: Ratio of drug uptake in brain at 2 mins to drug uptake in brain at 60 mins in CD1 mouse at 10 uCi, iv. The series is classed as ADME, organism-based. Conditions: in vivo. The procedure, abridged: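 Normal male ICR mice (5 weeks, about 20 g) received the 18F-labelled tracer in saline, 370 KBq per 100 μL, by tail-vein injection. Five mice per time point were killed at 2, 10, 30 and 60 min. Organs were weighed and gamma-counted against diluted aliquots of the injected dose to give % dose/g. The ratio is brain uptake at 2 min over brain uptake at 60 min.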

The values that follow come from ChEMBL document CHEMBL2177098, “Synthesis and evaluation of novel ¹⁸F labeled 2-pyridinylbenzoxazole and 2-pyridinylbenzothiazole derivatives as ligands for positron emission tomography (PET) imaging of β-amyloid plaques” (J Med Chem, 2012).

As usually defined, the Ki is a measure of affinity in units of concentration, obtained from inhibition or displacement. Low readings indicate higher affinity, high ones lower affinity. In series [1], `CNc1ccc(/C=C/c2ccc(OCCOCCOCC[18F])nc2)cc1` [FLORBETAPIR F 18] yielded a Ki of 2.87 nM. For the same compound, in the series with Brain, the Ratio is recorded as 3.9.
